This is an account of results in ChEMBL document CHEMBL1149096 (J Med Chem, 2004).

The target in assay [1] is Opioid receptors; mu & delta (Rattus norvegicus) (UniProt P33533+P33535). Nature of the assay: Selectivity given as ratio of mu receptor to delta receptor. The class given is protein assay.
The species entered for another assay is Cavia porcellus. The assay is described as follows: Selectivity given as ratio of kappa receptor to delta receptor.
Assay [2] addresses Delta-type opioid receptor (Rattus norvegicus, UniProt P33533). The assay is described as follows: Binding affinity at opioid receptor delta 1 by displacement of [3H]DADLE in rat brain membrane. The class given is cell membranes.
Assay [3] deals with Mu-type opioid receptor (Rattus norvegicus, UniProt P33535). Nature of the assay: Binding affinity at Opioid receptor mu 1 by displacement of [3H]DAMGO at 1.4 to 3.0 nM in rat brain membrane. The format is cell membranes. The method, boiled down: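 Rat brain membranes freshly homogenised in ice-cold 10 mM Tris-HCl pH 7.0, centrifuged twice at 30000g, then resuspended in 50 mM Tris-HCl pH 7.4. […] Nonspecific binding was defined with 20 µM levallorphan. Two experiments were pooled and fitted by logistic regression, with Ki = IC50/(1+[L]/Kd).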

Assay [4] concerns the target T1, Kappa-type opioid receptor (Cavia porcellus, UniProt P41144). Nature of the assay: Binding affinity at Opioid receptor kappa 1 by displacement of [3H]U-69593 in guinea pig brain membranes. The format is cell membranes, Membrane. In general terms: Loss of bound radioactivity is the signal in a displacement assay; it reports binding, not function.
Assay [5] deals with Delta-type opioid receptor (Mus musculus, UniProt P32300). The assay is described as follows: Inhibitory concentration required for 50 percent inhibition of opioid receptor delta 1 induced contractions in mouse vas deferens (MVD) smooth muscle contraction assays. The class given is functional. In a few lines:
(§1)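 Electrically stimulated MVD (male ICR mice, 25-40 g) and GPI longitudinal muscle myenteric plexus strips (male Hartley guinea pigs, 250-500 g). Baths held 37 °C oxygenated Krebs bicarbonate (Mg-free for MVD), tension 1 g GPI / 0.5 g MVD. Stimulation 0.1 Hz, 0.4 ms pulses (2 ms MVD), supramaximal voltage. […] IC50 from two to four tissues by nonlinear least squares.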

Assay [6] deals with Delta-type opioid receptor (Mus musculus) (UniProt P32300). The conditions noted are these: Vas deferens; filed as agonist.
The target in assay [7] is T2, Mu-type opioid receptor (Cavia porcellus, UniProt P97266). The assay is described as follows: Inhibitory concentration for inhibition of Opioid receptor mu 1 induced contractions in guinea pig ileum (GPI) smooth muscle assays. The class given is functional, tissue-based. In a few lines: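 Electrically stimulated MVD (male ICR mice, 25-40 g) and GPI longitudinal muscle myenteric plexus strips (male Hartley guinea pigs, 250-500 g). Baths held 37 °C oxygenated Krebs bicarbonate (Mg-free for MVD), tension 1 g GPI / 0.5 g MVD. Stimulation 0.1 Hz, 0.4 ms pulses (2 ms MVD), supramaximal voltage. IC50 from two to four tissues by nonlinear least squares.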

The target in assay [8] is Mu-type opioid receptor (Cavia porcellus) (UniProt P97266). The conditions noted are these: Ileum, filed as agonist.
Assay [9] is filed under the species Mus musculus. Nature of the assay: Antinociceptive effect was determined at 300 nM in mouse. The format is functional.
For assay [10], the target named is T1, Kappa-type opioid receptor. Nature of the assay: Agonistic activity towards Opioid receptor kappa 1 was determined in [35S]GTP-gamma-S, binding assay in guinea pig caudate; g = not active as an agonist. The format is functional. The method, boiled down: (§2)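 Guinea pig caudate membranes (10-20 µg protein) incubated 3 h at 22 °C in Tris-HCl pH 7.4 containing 100 mM NaCl, 10 mM MgCl2, 1 mM EDTA, 100 µM GDP and 0.05-0.1 nM [35S]GTP-γ-S, then filtered and counted. Nonspecific binding defined with 10 µM GTP-γ-S. Site isolation used CTAP, nor-BNI, NTI or TIPP. […] Three experiments pooled; logistic fit.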

The target of assay [11] is Mu-type opioid receptor (Cavia porcellus) (UniProt P97266). The conditions noted are these: Ileum, filed as agonist. The source holds these as a separate data set.
Assay [12] addresses T2, Mu-type opioid receptor. The assay is described as follows: Agonistic activity towards Opioid receptor mu 1 was determined in [35S]GTP-gamma-S, binding assay in guinea pig caudate; g = not active as an agonist. The format is functional. In a few lines: as §2
Background: GTPγS resists hydrolysis and so accumulates on activated G proteins.

Assay [13] deals with Delta-type opioid receptor (Mus musculus) (UniProt P32300). The conditions noted are these: Vas deferens.
Assay [14] shares this target. The assay is described as follows: Agonist activity by the maximum response towards opioid receptor delta 1 induced contractions in mouse vas deferens (MVD) smooth muscle contraction assays. The format is functional, tissue-based. The method, boiled down: as §1
For assay [15], the species on record is Mus musculus. Nature of the assay: Antinociceptive effect was determined by the ability to exhibit 80% reduction of naloxone induced sensitivity; Partial. The class given is functional, organism-based.
The target in assay [16] is T2, Mu-type opioid receptor. Nature of the assay: Apparent binding affinity of compound was determined by antagonism towards Opioid receptor mu 1in [35S]GTP-gamma-S, binding assay in guinea pig caudate; i = could not be calculated because of agonist activity. The format is functional.
The species entered for assay [17] is Mus musculus. The assay is described as follows: Antinociceptive effect was determined by the ability to exhibit 80% reduction of naloxone induced sensitivity; Yes. The class given is functional, organism-based.
Assay [18] deals with T1, Kappa-type opioid receptor. Nature of the assay: Agonistic activity towards Opioid receptor kappa 1 was determined in [35S]GTP-gamma-S, binding assay in guinea pig caudate. The format is functional. The method, boiled down:
as §2

Assay [19] concerns Mus musculus. Nature of the assay: Analgesic activity was calculated at time of peak drug effect when administered (icv) in mouse warm-water tail withdrawal assay. The format is functional. In a few lines: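 Male ICR mice dosed icv (5 µL; water or 100% DMSO) under light ether anaesthesia. 55 °C warm-water tail withdrawal read at 10-180 min, cutoff 10 s. %MPE = 100 × (test − control)/(cutoff − control). A50 and 95% CI taken at peak effect by linear regression.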

The source made the active and inactive calls. Square brackets hold non-standard residues; d marks the D form. Peptide text beside a SMILES is read from it. NMeF = CN[C@@H](Cc1ccccc1)C(=O)O

Opioid receptors; mu & delta (Rattus norvegicus), sequence (P33533 whole entry, looked up): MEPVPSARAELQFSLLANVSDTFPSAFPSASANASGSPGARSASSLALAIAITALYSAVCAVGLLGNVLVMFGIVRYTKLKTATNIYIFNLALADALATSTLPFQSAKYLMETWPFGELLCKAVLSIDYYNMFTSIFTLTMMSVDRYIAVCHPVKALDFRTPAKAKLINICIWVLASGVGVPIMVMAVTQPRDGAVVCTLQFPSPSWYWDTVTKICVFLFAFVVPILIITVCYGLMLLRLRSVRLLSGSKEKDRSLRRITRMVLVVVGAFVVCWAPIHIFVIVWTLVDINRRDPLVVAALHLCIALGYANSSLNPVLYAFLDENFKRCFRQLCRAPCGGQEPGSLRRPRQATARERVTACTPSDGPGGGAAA
Opioid receptors; mu & delta (Rattus norvegicus), sequence (P33535 whole entry, looked up): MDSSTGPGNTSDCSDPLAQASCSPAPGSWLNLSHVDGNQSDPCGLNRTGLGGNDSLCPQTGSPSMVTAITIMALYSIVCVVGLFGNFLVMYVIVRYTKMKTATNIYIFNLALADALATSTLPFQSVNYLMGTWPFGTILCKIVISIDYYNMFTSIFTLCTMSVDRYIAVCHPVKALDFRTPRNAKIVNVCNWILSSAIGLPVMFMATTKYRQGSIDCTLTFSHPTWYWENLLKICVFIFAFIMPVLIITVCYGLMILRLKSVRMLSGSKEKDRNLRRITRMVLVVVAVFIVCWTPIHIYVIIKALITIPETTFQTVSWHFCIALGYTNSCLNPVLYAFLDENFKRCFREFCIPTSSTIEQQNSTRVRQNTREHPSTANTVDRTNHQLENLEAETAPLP
Delta-type opioid receptor (Mus musculus), sequence (P32300 whole entry): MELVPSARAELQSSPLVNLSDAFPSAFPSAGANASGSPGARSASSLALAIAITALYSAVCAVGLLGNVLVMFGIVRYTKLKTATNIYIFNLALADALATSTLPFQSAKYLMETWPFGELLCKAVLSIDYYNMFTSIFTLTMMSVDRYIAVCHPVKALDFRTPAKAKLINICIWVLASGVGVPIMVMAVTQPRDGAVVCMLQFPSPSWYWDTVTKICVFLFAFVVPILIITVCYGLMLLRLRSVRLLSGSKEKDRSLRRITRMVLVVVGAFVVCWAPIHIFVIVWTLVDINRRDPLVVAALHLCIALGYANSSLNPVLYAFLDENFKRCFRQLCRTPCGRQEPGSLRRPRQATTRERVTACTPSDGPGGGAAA
T2 sequence (P97266 whole entry): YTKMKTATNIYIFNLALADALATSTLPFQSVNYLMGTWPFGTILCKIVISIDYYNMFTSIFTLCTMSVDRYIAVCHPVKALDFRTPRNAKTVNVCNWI
Mu-type opioid receptor (Cavia porcellus), sequence (P97266 whole entry): as above
T1 sequence (P41144 whole entry): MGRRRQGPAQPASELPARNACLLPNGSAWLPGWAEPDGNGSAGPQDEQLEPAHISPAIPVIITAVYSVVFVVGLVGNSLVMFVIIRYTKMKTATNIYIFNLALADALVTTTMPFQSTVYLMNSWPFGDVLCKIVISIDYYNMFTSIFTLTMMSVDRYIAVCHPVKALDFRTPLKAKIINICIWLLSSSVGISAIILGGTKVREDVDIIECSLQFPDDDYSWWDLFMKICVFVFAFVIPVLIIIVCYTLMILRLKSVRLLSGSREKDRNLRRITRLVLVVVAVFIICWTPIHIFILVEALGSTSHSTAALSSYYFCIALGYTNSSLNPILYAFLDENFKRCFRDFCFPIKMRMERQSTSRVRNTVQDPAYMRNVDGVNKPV
Delta-type opioid receptor (Rattus norvegicus, UniProt P33533), sequence (P33533 whole entry): as the sequence (P33533 whole entry, looked up) above
Mu-type opioid receptor (Rattus norvegicus, UniProt P33535), sequence (P33535 whole entry): as the sequence (P33535 whole entry, looked up) above
Delta-type opioid receptor (Mus musculus, UniProt P32300), sequence (P32300 whole entry): as the sequence (P32300 whole entry) above

On to `COc1ccc2c3c1O[C@H]1c4ncc(-c5ccccc5)cc4C[C@@]4(O)[C@@H](C2)N(C)CC[C@]314`, for which the Ratio in assay [1] was 26; in the assay filed under Cavia porcellus, more than 294. Moreover, the Ki is 0.034 µM in assay [2], 0.894 µM on Mu-type opioid receptor [3] and more than 10 µM in assay [4].

By IC50 is commonly meant the point on the concentration scale where inhibition reaches its midpoint. Read a low IC50 as greater potency in that assay. Consider `CN(C(=O)[C@@H]1CCCN1C(=O)[C@@H](N)Cc1ccc(O)cc1)[C@@H](Cc1ccccc1)C(=O)N1CCC[C@@H]1C(N)=O` (H-YP[NMeF][dP]-NH2), for which the IC50 in [5] stood at 0.243 µM; against Mu-type opioid receptor [7] it was 0.0594 µM. Also, the Ke result in assay [6] and in assay [8] was “Agonist” in each case.

By EC50 is commonly meant the concentration needed to bring the measured effect to its halfway point. As to `CN1CC[C@]23c4c5ccc(O)c4O[C@H]2c2ncc(-c4ccc(Cl)cc4)cc2C[C@@]3(O)[C@H]1C5`, the Ratio turned out to be 59 in assay [1] and 120 in the assay listed under Cavia porcellus. The Activity is 43% in the assay filed under Mus musculus [9] and “Weak activity” in the assay filed under Mus musculus [15]. Further, the EC50 result (in assay [10]; on Mu-type opioid receptor [12]) was “Not Active” each time. Besides, the Ke result in [11] is “Agonist”; in assay [13] it was 38.2. In assay [2], this compound displayed a Ki of 0.0039 µM. The same compound came in with a Response in assay [14] of 58%.

With `CN1CC[C@]23c4c5ccc(O)c4O[C@H]2c2ncc(-c4ccc(Cl)cc4)cc2C[C@H]3[C@H]1C5`, the Ratio in [1] amounted to 34; in the assay filed under Cavia porcellus, 18. Further, the Ki entry at Mu-type opioid receptor [16] is reported as “Agonist”. For the same compound, the EC50 on Mu-type opioid receptor [12] (read-out: EC50) was 0.9 µM; in [18], “Not Active”. Besides, the result in the assay filed under Mus musculus [17] was Active. At Mu-type opioid receptor [7], this compound registered an IC50 of 0.177 µM. In addition, the results for the Ke in assay [13] and in [8] were 21.9 nM and “Agonist”, respectively. For the same compound, the A50 in the assay on Mus musculus [19] was 42.8 nM.
